Tests used:
Type in all cases: functional
HL-60(TB) = assay: Growth inhibition of human HL-60(TB) cells after 48 hrs by sulforhodamine B assay; settings: HL-60, 48 h
How it was run: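 Tested only on compounds active in a three-line prescreen, in the NCI 60-human-tumour-cell-line panel over a 5-log dose range. Values come from dose–response curves as log10 molar GI50, the concentration inhibiting 50% net cell growth. Log10 TGI (total growth inhibition) and log10 LC50 (50% net cell death) were derived too. Mean graph midpoints include insensitive lines at the highest concentration tested.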

K562 = assay: Growth inhibition of human K562 cells after 48 hrs by sulforhodamine B assay; settings: K562, 48 h
How it was run: (§1)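 NCI 60-human-tumor-cell-line panel, with compounds tested over a 5-log dose range. Values are taken from dose-response curves as log10 molar concentrations: GI50 is 50% net growth inhibition, TGI is total growth inhibition, and LC50 is 50% net cell death.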

[1] = Growth inhibition of human […] cells after 48 hrs by sulforhodamine B assay; how it was run: as §1
SR = assay: Growth inhibition of human SR cells after 48 hrs by sulforhodamine B assay
How it was run: (§2)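 Run in the NCI 60-human-tumour-cell-line panel, tested over a 5-log dose range. Dose–response curves gave three values per cell line, each as a log10 molar concentration: GI50 (50% inhibition of net cell growth), TGI (total inhibition of net growth) and LC50 (50% net cell death). The mean graph midpoint is the arithmetic mean over all lines, with insensitive lines entered at the highest concentration tested.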

A549 = assay: Growth inhibition of human A549 cells after 48 hrs by sulforhodamine B assay; settings: A549, 48 h; how it was run: as §1
EKVX = assay: Growth inhibition of human EKVX cells after 48 hrs by sulforhodamine B assay; how it was run: as §1
HOP-92 = assay: Growth inhibition of human HOP92 cells after 48 hrs by sulforhodamine B assay; settings: HOP-92, 48 h; how it was run: as §1
NCI-H226 = assay: Growth inhibition of human NCI-H226 cells after 48 hrs by sulforhodamine B assay; settings: NCI-H226, 48 h; how it was run: as §1
NCI-H23 = assay: Growth inhibition of human NCI-H23 cells after 48 hrs by sulforhodamine B assay; settings: NCI-H23, 48 h; how it was run: as §1
HCT-116 = assay: Growth inhibition of human HCT116 cells after 48 hrs by sulforhodamine B assay; settings: HCT-116, 48 h; how it was run: as §1
HCT-15 = assay: Growth inhibition of human HCT15 cells after 48 hrs by sulforhodamine B assay; settings: HCT-15, 48 h; how it was run: as §1
HT-29 = assay: Growth inhibition of human HT-29 cells after 48 hrs by sulforhodamine B assay; settings: HT-29, 48 h; how it was run: as §1
SW-620 = assay: Growth inhibition of human SW620 cells after 48 hrs by sulforhodamine B assay; settings: SW-620, 48 h; how it was run: as §2
SF-539 = assay: Growth inhibition of human SF539 cells after 48 hrs by sulforhodamine B assay; settings: SF-539, 48 h; how it was run: as §1
SNB-75 = assay: Growth inhibition of human SNB75 cells after 48 hrs by sulforhodamine B assay; settings: SNB-75, 48 h; how it was run: as §2
LOX IMVI = assay: Growth inhibition of human LOXIMVI cells after 48 hrs by sulforhodamine B assay; how it was run: as §1
M14 = assay: Growth inhibition of human M14 cells after 48 hrs by sulforhodamine B assay; settings: M14, 48 h; how it was run: as §1
SK-MEL-2 = assay: Growth inhibition of human SK-MEL-2 cells after 48 hrs by sulforhodamine B assay; settings: SK-MEL-2, 48 h; how it was run: as §1
SK-MEL-28 = assay: Growth inhibition of human SK-MEL-28 cells after 48 hrs by sulforhodamine B assay; settings: SK-MEL-28, 48 h; how it was run: as §1
UACC-62 = assay: Growth inhibition of human UACC62 cells after 48 hrs by sulforhodamine B assay; settings: UACC-62, 48 h; how it was run: as §2
A498 = assay: Growth inhibition of human A498 cells after 48 hrs by sulforhodamine B assay; settings: A498, 48 h; how it was run: as §1
ACHN = assay: Growth inhibition of human ACHN cells after 48 hrs by sulforhodamine B assay
RXF 393 = assay: Growth inhibition of human RXF393 cells after 48 hrs by sulforhodamine B assay; settings: RXF 393, 48 h; how it was run: as §1
SN12C = assay: Growth inhibition of human SN12C cells after 48 hrs by sulforhodamine B assay; how it was run: as §2
DU-145 = assay: Growth inhibition of human DU145 cells after 48 hrs by sulforhodamine B assay; settings: DU-145, 48 h; how it was run: as §1
NCI/ADR-RES = assay: Growth inhibition of human NCI/ADR-RES cells after 48 hrs by sulforhodamine B assay; how it was run: as §1
BT-549 = assay: Growth inhibition of human BT549 cells after 48 hrs by sulforhodamine B assay; settings: BT-549, 48 h; how it was run: as §1
[2] = read-out: pLC50 (the source's name) (converted)

Nc1cc(N)c2nc(-c3ccccc3)c(Sc3ccc(F)cc3)nc2c1
GI50 (HL-60(TB)): 38.9 µM
LC50 (HL-60(TB)): > 100 µM
TGI (HL-60(TB); read-out: pTGI (converted)): > 100 µM
GI50 (K562): 39.8 µM
LC50 (K562): > 100 µM
TGI (K562; read-out: pTGI (converted)): 38.9 µM
GI50 [1]: 28.2 µM
LC50 [1]: > 100 µM
TGI ([1]; read-out: pTGI (converted)): 81.3 µM
GI50 (SR): 35.5 µM
LC50 (concentration giving 50% net cell death) (SR): > 100 µM
TGI (SR; read-out: pTGI (converted)): > 100 µM
GI50 (A549): 13.5 µM
LC50 (A549): 70.8 µM
TGI (A549; read-out: pTGI (converted)): 30.9 µM
GI50 (EKVX): 20.4 µM
LC50 (50% net cell kill) (EKVX): 83.2 µM
TGI (EKVX; read-out: pTGI (converted)): 41.7 µM
GI50 (HOP-92): 22.9 µM
LC50 (50% net cell death) (HOP-92): > 100 µM
TGI (HOP-92; read-out: pTGI (converted)): 55 µM
GI50 (NCI-H226): 19.1 µM
LC50 (NCI-H226): > 100 µM
TGI (NCI-H226; read-out: pTGI (converted)): 46.8 µM
GI50 (NCI-H23): 19.1 µM
LC50 (50% net cell kill concentration) (NCI-H23): 81.3 µM
TGI (NCI-H23; read-out: pTGI (converted)): 39.8 µM
GI50 (HCT-116): 14.8 µM
LC50 (concentration causing 50% net cell death) (HCT-116): 55 µM
TGI (HCT-116; read-out: pTGI (converted)): 28.2 µM
GI50 (HCT-15): 13.5 µM
LC50 (HCT-15): 56.2 µM
TGI (HCT-15; read-out: pTGI (converted)): 27.5 µM
GI50 (HT-29): 17.8 µM
LC50 (HT-29): > 100 µM
TGI (HT-29; read-out: pTGI (converted)): 45.7 µM
GI50 (SW-620): 22.9 µM
CC50 (SW-620; [2]): > 100 µM
TGI (SW-620; read-out: pTGI (converted)): 50.1 µM
GI50 (SF-539): 21.4 µM
LC50 (SF-539): 75.9 µM
TGI (SF-539; read-out: pTGI (converted)): 39.8 µM
GI50 (SNB-75): 20.9 µM
LC50 (SNB-75): > 100 µM
TGI (SNB-75; read-out: pTGI (converted)): 47.9 µM
GI50 (LOX IMVI): 22.9 µM
LC50 (LOX IMVI): 74.1 µM
TGI (LOX IMVI; read-out: pTGI (converted)): 40.7 µM
GI50 (M14): 15.8 µM
CC50 (M14; [2]): 58.9 µM
TGI (M14; read-out: pTGI (converted)): 30.9 µM
GI50 (SK-MEL-2): 38 µM
CC50 (SK-MEL-2; [2]): > 100 µM
TGI (SK-MEL-2; read-out: pTGI (converted)): > 100 µM
GI50 (SK-MEL-28): 23.4 µM
CC50 (SK-MEL-28; [2]): > 100 µM
TGI (SK-MEL-28; read-out: pTGI (converted)): 53.7 µM
GI50 (UACC-62): 16.6 µM
CC50 (UACC-62; [2]): 60.3 µM
TGI (UACC-62; read-out: pTGI (converted)): 31.6 µM
GI50 (A498): > 100 µM
CC50 (A498; [2]): > 100 µM
TGI (A498; read-out: pTGI (converted)): > 100 µM
GI50 (ACHN): > 100 µM
CC50 (ACHN; [2]): > 100 µM
TGI (ACHN; read-out: pTGI (converted)): > 100 µM
GI50 (RXF 393): > 100 µM
CC50 (RXF 393; [2]): > 100 µM
TGI (RXF 393; read-out: pTGI (converted)): > 100 µM
GI50 (SN12C): > 100 µM
CC50 (SN12C; [2]): > 100 µM
TGI (SN12C; read-out: pTGI (converted)): > 100 µM
GI50 (DU-145): > 100 µM
CC50 (DU-145; [2]): > 100 µM
TGI (DU-145; read-out: pTGI (converted)): > 100 µM
GI50 (NCI/ADR-RES): 16.6 µM
CC50 (NCI/ADR-RES; [2]): 72.4 µM
TGI (NCI/ADR-RES; read-out: pTGI (converted)): 34.7 µM
GI50 (BT-549): 21.9 µM
CC50 (BT-549; [2]): 89.1 µM
TGI (BT-549; read-out: pTGI (converted)): 43.7 µM
